Test results taken from ChEMBL document CHEMBL4177581, “The compound (3-{5-[(2,5-dimethoxyphenyl)amino]-1,3,4-thiadiazolidin-2-yl}-5,8-methoxy-2H-chromen-2-one) inhibits the prion protein conversion from PrPC to PrPSc with lower IC50 in ScN2a cells” (Bioorg Med Chem, 2017).
pEC50, pIC50, pKd: −log10 of the molar value. The source made the active and inactive calls. The calls are words filed in the database; no cut-off is given here.

Legend:
Major prion protein [1] = molecular target: T1, Major prion protein (Mesocricetus auratus, UniProt P04273); experiment: Binding affinity to Syrian hamster PrPC assessed as inhibition of PrPC protein conversion to PrPSc by Western blot
T1 sequence (P04273 whole entry): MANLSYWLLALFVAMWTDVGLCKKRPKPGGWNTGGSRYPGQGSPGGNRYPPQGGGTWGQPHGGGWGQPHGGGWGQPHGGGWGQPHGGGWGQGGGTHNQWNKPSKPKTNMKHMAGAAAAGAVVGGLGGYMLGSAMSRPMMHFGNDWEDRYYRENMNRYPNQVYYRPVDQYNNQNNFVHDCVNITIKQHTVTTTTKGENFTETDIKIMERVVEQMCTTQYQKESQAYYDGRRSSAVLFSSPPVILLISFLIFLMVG

[2] = molecular target: Major prion protein (Mesocricetus auratus) (UniProt P04273); experiment: Binding affinity to Syrian hamster PrPC assessed as inhibition of PrPC protein conversion to PrPSc by measuring PrPSc level relative to untreated control; parameters: concentration or dose not given beside the values
Sequence of Major prion protein (Mesocricetus auratus) (P04273 whole entry, the tested form may be a part): as the sequence (P04273 whole entry) above

[3] = Antiprion activity against mouse prion protein RML infected mouse ScN2a cells assessed as reduction in proteinase K-resistant PrPSc level incubated for 5 days followed by proteinase K digestion by Western blot method relative to control; assay type: cell-based; settings: 120 h
Outline: (§1)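 RML scrapie-infected mouse N2a (ScN2a) cells treated for 5 days at […]. Lysates were made in 0.5% NP-40/0.5% deoxycholate Tris-HCl pH 8 buffer and normalised to 1 mg/ml protein. They were digested with 20 µg/ml proteinase K for 1 h at 37 °C, stopped with PMSF, and pelleted at 100,000g. Pellets were immunoblotted with 6D11-biotin. DMSO and quinacrine controls set the normalised percent PrPSc change.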

ScN2a = experiment: Antiprion activity against mouse prion protein RML infected mouse ScN2a cells assessed as reduction in proteinase K-resistant PrPSc level at 10 to 100 uM incubated for 5 days followed by proteinase K digestion by Western blot method relative to control; assay type: cell-based; outline: as §1
Major prion protein [4] = molecular target: T1, Major prion protein; experiment: Binding affinity to Syrian hamster PrPC
[5] = molecular target: Major prion protein (Mesocricetus auratus) (UniProt P04273); experiment: Binding affinity to C-terminal 6x-His-tagged Syrian hamster PrPC (90 to 232 residues) by 15N-HSQC NMR spectroscopy
Outline: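 Uniformly 15N-labelled Syrian hamster PrPC residues 90–232 was titrated with ligand at a 5:1 ligand/protein molar ratio. 15N-HSQC spectra were recorded, and binding was read as chemical shift changes and signal attenuation of residues.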

## Cc1cccc2cc3c(N)c(C(=O)NC4CCCC4)sc3nc12
Major prion protein [1]
  pEC50: 5.13
[2]
  Activity: 41.9%

## COc1ccc(-c2nc(N)sc2-c2ccc(OC)cc2)cc1
[3]
  pIC50: < 4.00
ScN2a
  inhibition: Active
Major prion protein [4]
  pKd: 4.81

## O=C(NC1CCCC1)C1CCCN1C(=O)Nc1ccccc1 (stereo unspecified)
Major prion protein [1]
  pEC50: 5.14
[2]
  Activity: 63.2%

## N#Cc1c(NC(=O)c2cc3c(s2)CCCC3)sc2c1CCCC2
Major prion protein [1]
  pEC50: 5.14
[2]
  Activity: 66.9%

## COc1ccc(-c2cnc(N)nc2C)cc1OC
[3]
  pIC50: 4.46
ScN2a
  inhibition: Active

## O=C(CN1C(=O)N[C@@]2(CCCc3ccccc32)C1=O)N1CCCCC1
Major prion protein [1]
  pEC50: 5.14
[2]
  Activity: 67.1%

## O=C(CN1C(=O)COc2ccccc21)N1CCCc2ccccc21
Major prion protein [1]
  pEC50: 5.14
[2]
  Activity: 57.5%

## COc1ccc(OC)c(-c2nc(NC(=O)c3cc(OC)c(OC)c(OC)c3)sc2C)c1
[3]
  pIC50: 4.12
ScN2a
  inhibition: Active
Major prion protein [4]
  pKd: 3.73

## O=C(CSc1ncnc2sc3c(c12)CCC3)NCC1CCCO1 (stereo unspecified)
Major prion protein [1]
  pEC50: 5.15

## O=C(N[C@@H]1CCc2ccccc2C1)C(=O)O[C@@H]1C=CCc2ccccc21
Major prion protein [1]
  pEC50: 5.14
[2]
  Activity: 53%

## O=C(CC1CNc2ccccc21)NC1CCc2ccccc2C1 (stereo unspecified)
Major prion protein [1]
  pEC50: 5.14
[2]
  Activity: 55.3%
Major prion protein [4]
  pKd: 4.31

## COc1ccc(-c2cnc(N)nc2-c2ccc(OC)cc2)cc1
[3]
  pIC50: 4.46
ScN2a
  inhibition: Active

## CC1CCCCC1NC(=O)COc1ncnc2sc3c(c12)CCC3 (stereo unspecified)
Major prion protein [1]
  pEC50: 5.15
[2]
  Activity: 68.8%

## COc1ccc(OC)c(Nc2nnc(-c3cc4cccc(OC)c4oc3=O)s2)c1
[3]
  pIC50: 4.70
ScN2a
  inhibition: Active
Major prion protein [4]
  pKd: 4.33

## C=CNC(=O)NC(C)=O
Major prion protein [1]
  pEC50: 5.14
[2]
  Activity: 56.7%

## CCC[C@@H]1Nc2ccccc2N1CC(=O)N1CCCc2ccccc21
Major prion protein [1]
  pEC50: 5.14
[2]
  Activity: 67.2%

## C[C@@H]1CCCCN1CC(=O)N[C@@H]1S[C@H]2CCCC[C@@H]2[C@H]1C#N
Major prion protein [1]
  pEC50: 5.14
[2]
  Activity: 58.8%

## O=C(CCc1nc2ccccc2c(=O)[nH]1)NC1CCCc2ccccc21 (stereo unspecified)
Major prion protein [1]
  pEC50: 5.14
[2]
  Activity: 65%

## Cc1cc2cc3c(cc2nc1SCCN1CCCCC1)OCCO3
Major prion protein [1]
  pEC50: 5.14
[2]
  Activity: 47.4%
Major prion protein [4]
  pKd: 4.29

## CN1/C(=C/C(=O)Nc2cccs2)c2ccccc2CC1(C)C
Major prion protein [1]
  pEC50: 5.14
[2]
  Activity: 57.4%

## O=C(CN1C(=O)c2cccc3cccc1c23)N[C@@H]1C[C@H]2CC[C@@H]1C2
Major prion protein [1]
  pEC50: 5.14
[2]
  Activity: 65%

## CCCCNc1nc2ccccc2n1CC(=O)N1CCc2ccccc21
Major prion protein [1]
  pEC50: 5.13
[2]
  Activity: 37.3%

## O=C(COC(=O)c1c2c(nc3ccccc13)CCC2)NC1CCCC1
Major prion protein [1]
  pEC50: 5.14
[2]
  Activity: 62.9%

## COc1ccc(-c2nc(N)sc2C)c(OC)c1
[3]
  pIC50: 4.46
ScN2a
  inhibition: Active

## CC1Cc2ccccc2N1C(=O)COc1ncnc2sccc12 (stereo unspecified)
Major prion protein [1]
  pEC50: 5.14
[2]
  Activity: 67.4%

## CCC(C)C(NC(=O)c1ccccc1)C(=O)N1CCc2ccccc21 (stereo unspecified)
Major prion protein [1]
  pEC50: 5.13
[2]
  Activity: 36.8%
[5]
  Activity: Active
Major prion protein [4]
  pKd: 4.29

## Cc1cccc2cc(C#N)c(N3CCCN(C(=O)C4CCC4)CC3)nc12
Major prion protein [1]
  pEC50: 5.14
[2]
  Activity: 50.6%

## O=C(CN1CCc2ccccc21)[C@H]1COc2cc3c(cc21)CCC3
[2]
  Activity: 63.7%
